This is an account of results in ChEMBL document CHEMBL4130438, “6,7-Seco-ent-Kauranoids Derived from Oridonin as Potential Anticancer Agents” (J Nat Prod, 2017).

In test [1] the test system is MCF7. Briefly: Cell cycle arrest in human MCF7 cells assessed as accumulation at G2/M phase at 0.50 uM after 48 hrs by propidium iodide staining based flow cytometry (reference value: 12.72%). Format: functional. (In flow cytometry, cells or beads pass a laser one at a time.)
The test system of a further test is MGC-803. Kind of test: Antiproliferative activity against human MGC803 cells after 72 hrs by MTT assay. In kind it is functional, cell-based. The following applies: MGC-803, 72 h. A digest of the protocol: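 Cells pre-incubated 24 h at 37 °C, 5% CO2 in 96-well plates, then exposed to a range of compound concentrations (DMSO ≤0.25%) for 72 h. Viable cells read by MTT colour at 570 nm. Performed in quadruplicate, repeated three times. IC50 reported as means ± SD, n = 3.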
In general terms: Tetrazolium assays rely on reduction of a dye to a coloured formazan, in cell work by metabolically active cells.

The subject of test [2] is MCF7. Kind of test: Induction of apoptosis in human MCF7 cells assessed as late apoptotic cells at 1 uM after 24 hrs by Annexin-V FITC/propidium iodide staining based flow cytometry (reference value: 0.290%). In kind it is functional.
Test [3] relates to MCF7. Briefly: Induction of apoptosis in human MCF7 cells assessed as late apoptotic cells at 2 uM after 24 hrs by Annexin-V FITC/propidium iodide staining based flow cytometry (reference value: 0.290%). In kind it is functional.
For test [4], the system named is MCF7. Briefly: Cell cycle arrest in human MCF7 cells assessed as accumulation at S phase at 1 uM after 48 hrs by propidium iodide staining based flow cytometry (reference value: 17.01%). Format: functional.
Test [5] relates to MCF7. Briefly: Cytotoxicity against human MCF7 cells assessed as decrease in cell viability after 24 hrs by LDH release assay. In kind it is functional, cell-based. A digest of the protocol:
(§1)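 MCF-7 and Bel-7402 cells seeded at ~5 × 10^3 per well for 24 h, then exposed to compounds. LDH released into the medium measured with CytoTox-ONE reagent (10 min, ambient temperature) followed by stop solution. Fluorescence read at ex 560/em 590 nm.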

Another test has as its system Bel-7402. Briefly: Cytotoxicity against human Bel7402 cells assessed as decrease in cell viability after 24 hrs by LDH release assay. In kind it is functional, cell-based. Put shortly:
as §1
For orientation: Release of lactate dehydrogenase indicates damage to the cell membrane.

For test [6], the system named is MCF7. Briefly: Induction of apoptosis in human MCF7 cells assessed as late apoptotic cells at 0.25 uM after 24 hrs by Annexin-V FITC/propidium iodide staining based flow cytometry (reference value: 0.290%). Format: functional.
The subject of test [7] is MCF7. Kind of test: Cell cycle arrest in human MCF7 cells assessed as accumulation at S phase at 0.50 uM after 48 hrs by propidium iodide staining based flow cytometry (reference value: 17.01%). Format: functional.
Test [8] relates to MCF7. Briefly: Cell cycle arrest in human MCF7 cells assessed as accumulation at G1 phase at 1 uM after 48 hrs by propidium iodide staining based flow cytometry (reference value: 70.27%). Format: functional.
Test [9] concerns MCF7. Kind of test: Induction of apoptosis in human MCF7 cells assessed as necrotic cells at 0.25 uM after 24 hrs by Annexin-V FITC/propidium iodide staining based flow cytometry (reference value: 0.610%). Format: functional.
In test [10] the test system is MCF7. Kind of test: Induction of apoptosis in human MCF7 cells assessed as viable cells at 0.25 uM after 24 hrs by Annexin-V FITC/propidium iodide staining based flow cytometry (reference value: 97.5%). Conditions: MCF7, 24 h, read-out: Activity. In kind it is functional.
For test [11], the system named is MCF7. Briefly: Cell cycle arrest in human MCF7 cells assessed as accumulation at G2/M phase at 0.25 uM after 48 hrs by propidium iodide staining based flow cytometry (reference value: 12.72%). In kind it is functional.
Test [12] relates to MCF7. Kind of test: Cell cycle arrest in human MCF7 cells assessed as accumulation at G2/M phase at 1 uM after 48 hrs by propidium iodide staining based flow cytometry (reference value: 12.72%). Format: functional.
The subject of test [13] is MCF7. Briefly: Induction of apoptosis in human MCF7 cells assessed as viable cells at 1 uM after 24 hrs by Annexin-V FITC/propidium iodide staining based flow cytometry (reference value: 97.5%). Conditions: MCF7, 24 h, read-out: Activity. Format: functional.
In another test the test system is H22. Briefly: Antitumor activity against […] cells xenografted in ICR mouse assessed as decrease in tumor weight at 10 to 20 mg/kg, iv qd administered for 14 consecutive days measured every 2 days. Format: functional, organism-based. A digest of the protocol: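 Male ICR mice, five weeks old, implanted s.c. in the right flank with 1 × 10^6 H22 cells. After 7 days, randomised into groups of eight. Given i.v. once daily for 14 days, 10 or 20 mg/kg in 10% DMF/2% poloxamer/88% saline; negative controls received 0.9% saline i.v., positive control 20 mg/kg oridonin. Body weight and tumour volume (L × W²/2) recorded every 2 days. Tumours excised and weighed at sacrifice; inhibition (%) = (1 − treated/control mean tumour weight) × 100.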

The subject of test [14] is MCF7. Kind of test: Induction of apoptosis in human MCF7 cells assessed as early apoptotic cells at 1 uM after 24 hrs by Annexin-V FITC/propidium iodide staining based flow cytometry (reference value: 1.60%). Format: functional.
Test [15] deals with MCF7. Kind of test: Induction of apoptosis in human MCF7 cells assessed as necrotic cells at 0.50 uM after 24 hrs by Annexin-V FITC/propidium iodide staining based flow cytometry (reference value: 0.610%). Format: functional.

The structures appear in SMILES notation. pIC50: −log10 of the molar value. The source made the active and inactive calls. The calls are words filed in the database; no cut-off is given here.

The pIC50 is the negative decadic logarithm of the IC50, by convention in mol/L. A low value points to a large IC50. Turning to `C=C1C(=O)[C@@]23C(=O)OC[C@]4(C=CCC(C)(C)[C@H]4C=O)[C@@H]2CC[C@@H]1[C@H]3OC(=O)c1ccc(F)cc1`, the Activity turned out to be 19.47% in the test with MCF7 [1]; 15.9% in the test on MCF7 [2]; 24.7% in the test with MCF7 [3]; 15.43% in the test with MCF7 [4]; 5.51% in the test with MCF7 [6]; 15.71% in the test with MCF7 [7]. Besides, the Activity in the test with MCF7 [8] is reported as 63.35%; with MCF7 [9] it was 0.649%; with MCF7 [11], 14.06%; in the test on MCF7 [12] it was 21.23%; with MCF7 [14], 10.2%; in the test with MCF7 [15], 0.901%. This compound gave a pIC50 with MGC-803 of 5.66. Besides, the result with MCF7 [5] and with Bel-7402 was inactive. Besides, the viability at 0.25 µM with MCF7 [10] stood at 87.2%. Besides, the viability at 1 µM in the test on MCF7 [13] stood at 72%. Further, the result in the test on H22 was Active.
